This note sets out measurements from ChEMBL document CHEMBL1132479, “Synthesis, physicochemical characterization, and biological evaluation of 2-(1'-hydroxyalkyl)-3-hydroxypyridin-4-ones: novel iron chelators with enhanced pFe(3+) values” (J Med Chem, 1999).

Molecules are shown by their SMILES.

Data set [1] in a line: Partition coefficient (logD7.4). The format is physicochemical. To be noted: octanol/water, pH 7.4. The gist of the method: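 Partitioning between 1-octanol and 50 mM MOPS buffer pH 7.4 (mutually saturated) in an automated continuous-flow filter-probe system. Compound was dissolved in buffer to an absorbance of 0.5–1.5 at ~280 nm. The aqueous phase was separated by a hydrophilic cellulose filter and monitored spectrophotometrically. D7.4 was calculated after each octanol addition.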

Data set [2] concerns Rattus norvegicus. Description: Compound was tested in vivo for Iron mobilization against hepatocytes in normal fasted rats (loaded with [59Fe]-Ferritin). The format is functional, Hepatocyte. The gist of the method: (§1)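 Fasted normal rats (190–230 g) received [59Fe]ferritin by tail vein to label hepatocyte iron. One hour later chelator was given orally at 450 µmol/kg; controls received an equal volume of water. Rats were kept in metabolic cages, with food allowed 1 h after dosing and water unrestricted. At 24 h, liver and GI tract plus feces were gamma-counted. Mean ± SD, n=5.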

The nature of data set [3]: Partition coefficient (logP). The format is physicochemical. To be noted: octanol/water.
The test system of data set [4] is Rattus norvegicus. Briefly: (§2) Compound was tested in vivo for Iron mobilization efficacy against hepatocytes in normal fasted rats (loaded with [59Fe]-Ferritin). The format is functional, Hepatocyte. On the set-up: concentration or dose not given beside the values. Put shortly:
as §1

Data set [5] in a line: Ligand pka2 value was investigated by spectrophotometric titration. The format is physicochemical. Particulars: read-out: pKa2. Put shortly: (§3)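 Simultaneous potentiometric and UV/vis titration in 0.1 M KCl (25 mL), acidified with 0.2 M HCl and titrated with 0.2 M KOH in 0.01-mL increments. Run at 25 ± 0.5 °C under argon. Electrode zero was set by a blank titration using Gran's plot. pKa values came from non-linear least-squares regression, accurate to ±0.02 pH unit.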

Data set [6] is described as follows: Affinity constant log K1 value for Fe(III) complex. The format is ADME. The gist of the method:
(§4)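 Spectrophotometric titration of Fe(III) with ligand at a ligand:iron ratio of about 10:1, with 0.2 M KOH added by programmed autoburette. Full spectra were recorded across pH, e.g. 1.59–10.05 with [Fe(III)] = 1.8×10^-4 M. Cumulative stability constants were optimized by non-linear least-squares regression using the predetermined pKa values, electrode slope and electrode zero.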

The nature of data set [7]: Affinity constant log K2 value for Fe(III) complex. The format is ADME. Put shortly:
as §4

Data set [8] is described as follows: Affinity constant log beta-3 value for Fe(III) complex. The format is ADME. The gist of the method:
as §4

Data set [9] is described as follows: Affinity constant log K3 value for Fe(III) complex. The format is ADME. Put shortly:
as §4

Data set [10] in a line: Ligand pka1 value was investigated by potentiometric titration. The format is physicochemical. To be noted: read-out: pKa1. Put shortly:
as §3

A short description of data set [11]: pFe3+ (negative logarithm of the concentration of the free Iron(III) in solution) of the compound. The format is ADME. The gist of the method:
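pFe3+ is the negative log of free Fe(III), calculated from the ligand pKa values and Fe(III) stability constants at total ligand 10^-5 M, total iron 10^-6 M, pH 7.4.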

The nature of data set [12]: Ligand pka2 value was investigated by potentiometric titration. Particulars: read-out: pKa2. The format is physicochemical. The gist of the method: as §3
In data set [13] the test system is Rattus norvegicus. Description: Compound was tested in vivo for Iron mobilization against hepatocytes in normal fasted rats ( loaded with [59Fe]-Ferritin). The format is functional, Hepatocyte. The gist of the method: as §1
In data set [14] the test system is Rattus norvegicus. Described as §2. The format is functional, Hepatocyte. The gist of the method:
as §1

Data set [15] is described as follows: Ligand pka1 value was investigated by spectrophotometric titration. The format is physicochemical. Particulars: read-out: pKa1. The gist of the method: as §3
Data set [16] concerns Rattus norvegicus. Description: Compound was tested in vivo for Iron mobilization efficacy against hepatocytes in normal fasted rats(loaded with [59Fe]-Ferritin). The format is functional, Hepatocyte. The gist of the method: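 Normal fasted rats (190–230 g); hepatocyte iron labelled with [59Fe]ferritin given by tail vein. One hour later, chelator 450 µmol/kg was given orally; controls received an equivalent volume of water. Rats were housed in individual metabolic cages with urine and feces collected. Killed 24 h after ferritin; liver and GI tract with contents and feces were gamma counted. Means ± SD, n=5.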

By logD is commonly meant lipophilicity at a set pH, counting ionised and neutral species. Broadly, the logP is a log measure of how a compound divides between an organic and an aqueous phase. `O=C(OCCCn1ccc(=O)c(O)c1CO)c1ccccc1` showed a logD in data set [1] of 0.749. Moreover, the Iron mobilization in the data set with Rattus norvegicus [2] was found to be 56%. This molecule also gave a logP in data set [3] of 0.749. The same molecule showed an Efficacy in the data set with Rattus norvegicus [4] of 52.1%.

With `Cn1ccc(=O)c(O)c1CO`, the pKa in data set [5] was found to be 9.11; in data set [10] it was 2.92; in data set [12], 9.11. Besides, the “Log K1” value in data set [6] is 14.47. In data set [1], this molecule had a logD of -1.32. In addition, the Iron mobilization in the data set with Rattus norvegicus [2] stood at 8.44%. The “Log K2” value in data set [7] came out at 11.27. In addition, the “Log beta3” value in data set [8] is 35.3. Also, in [9], the “Log K3” value was found to be 9.58. For the same molecule, the logP in data set [3] was -1.32. This molecule gave an Efficacy in the data set with Rattus norvegicus [4] of 4.6%. Further, in [11], the pFe3 amounted to 20.9.

Turning to `CCn1ccc(=O)c(O)c1CO`, the “Log K1” value in [6] was found to be 14.66. The molecule also showed a log distribution coefficient (logD) in [1] of -0.854. The “Log K2” value in data set [7] is 11.16. In addition, the “Log beta3” value in data set [8] was found to be 35.3. Also, in data set [9], the “Log K3” value is reported as 9.43. In [3], the logP is -0.854. Besides, the pKa in [10] amounted to 2.8; in data set [12] it was 9.27. In addition, the Efficacy in the data set on Rattus norvegicus [4] was found to be 29.4%. The molecule also had an Iron mobilization with Rattus norvegicus [13] of 33.3%. Further, the pFe3 in data set [11] is 21.

`CCn1ccc(=O)c(O)c1C(C)O` (stereo not drawn): in [6], the “Log K1” value came to 15.21. In addition, the logD in data set [1] was -0.575. Further, in [7], the “Log K2” value came to 10.97. In addition, in [8], the “Log beta3” value was found to be 35.1. The molecule further returned an Iron mobilization in the data set with Rattus norvegicus [14] of 54.5%. In addition, the “Log K3” value in [9] came to 8.9. Moreover, the logP in data set [3] is -0.575. Also, the pKa in data set [10] came to 3.03; in data set [12], 8.77. In the data set with Rattus norvegicus [4], this molecule yielded an Efficacy of 50.6%. The pFe3 in [11] was found to be 21.4.

On to `CC(O)c1c(O)c(=O)ccn1CCCO` (stereo not drawn), for which the “Log K1” value in [6] worked out at 14.93. In data set [1], this molecule had a logD of -1.12. This molecule also returned an Iron mobilization in the data set with Rattus norvegicus [2] of 14.5%. For the same molecule, the “Log K2” value in data set [7] was found to be 10.87. Also, in data set [8], the “Log beta3” value is 34.7. Also, in data set [9], the “Log K3” value was determined as 8.87. For the same molecule, the logP in data set [3] was -1.12. Moreover, the pKa in data set [10] was found to be 2.98; in data set [12] it was 8.72. In the data set with Rattus norvegicus [4], this molecule returned an Efficacy of 10.6%. For the same molecule, the pFe3 in [11] came out at 21.5.

Consider `Cc1c(O)c(=O)ccn1CCCOC(=O)c1ccccc1`, for which the logD in [1] is 1.25. Besides, the logP in data set [3] was found to be 1.25. For the same molecule, in the data set with Rattus norvegicus [4], the Efficacy stood at 32.5%.

On to `O=c1ccn(CCCO)c(CO)c1O`, for which, in data set [6], the “Log K1” value stood at 15.67. This molecule gave a logD in data set [1] of -1.25. Further, the Iron mobilization in the data set with Rattus norvegicus [2] turned out to be 11.7%. Besides, the “Log K2” value in [7] is on record as 10.01. Moreover, the “Log beta3” value in [8] is on record as 35.3. Moreover, in [9], the “Log K3” value was 9.57. Besides, in data set [3], the logP is -1.25. For the same molecule, the pKa was 3.02 in data set [10] and 9.29 in data set [12]. In the data set with Rattus norvegicus [4], the Efficacy amounted to 7.8%. For the same molecule, the pFe3 in data set [11] was determined as 20.7.

For the molecule `Cc1cc(=O)c(O)c(C(C)O)n1C` (stereo not drawn), the “Log K1” value in [6] stood at 15.38. The same molecule showed a logD in [1] of -0.606. Further, in the data set with Rattus norvegicus [2], the Iron mobilization was 48.4%. Further, the “Log K2” value in data set [7] came to 11.09. Besides, in data set [8], the “Log beta3” value is reported as 35.5. In data set [9], the “Log K3” value was determined as 9.05. In [3], the log partition coefficient (logP) is -0.606. Besides, the pKa in data set [10] is 3.54; in data set [12], 8.99. For the same molecule, the Efficacy in the data set with Rattus norvegicus [4] is recorded as 44.5%. Besides, the pFe3 in [11] stood at 21.5.

For `CCc1c(O)c(=O)ccn1CCOC(=O)C(C)(C)C`, the logD in [1] was 1.16. Moreover, the logP in data set [3] is 1.16. For the same molecule, the Efficacy in the data set on Rattus norvegicus [4] is 19.1%.

In the case of `CCn1c(C)cc(=O)c(O)c1CO`, the “Log K1” value in [6] amounted to 14.37. For the same molecule, the logD in data set [1] was -0.652. This molecule also registered an Iron mobilization in the data set with Rattus norvegicus [2] of 12.9%. For the same molecule, in data set [7], the “Log K2” value came out at 11.6. For the same molecule, the “Log beta3” value in data set [8] is recorded as 35.6. For the same molecule, in data set [9], the “Log K3” value is 9.64. Further, the logP in [3] was -0.652. Moreover, the pKa is 3.29 in data set [10] and 9.45 in data set [12]. The Efficacy in the data set on Rattus norvegicus [4] worked out at 9%. Besides, the pFe3 in [11] stood at 20.4.

Regarding `CCc1c(O)c(=O)ccn1CCO`, the Efficacy in the data set on Rattus norvegicus [4] worked out at 12.9%.

Take `CCC(O)c1c(O)c(=O)cc(C)n1C` (stereo not drawn): the “Log K1” value in [6] is listed as 14.5. The molecule further gave a logD in data set [1] of -0.134. Besides, in the data set with Rattus norvegicus [2], the Iron mobilization is given as 60.4%. The “Log K2” value in [7] turned out to be 11.48. For the same molecule, the “Log beta3” value in data set [8] came to 35. Moreover, the “Log K3” value in data set [9] turned out to be 9.05. The logP in data set [3] is -0.134. Also, the values for the pKa in data set [10], in data set [15] and in [12] were 3.76, 3.78 and 9, respectively. Also, the Efficacy with Rattus norvegicus [4] is 56.5%. The same molecule registered a pFe3 in data set [11] of 21.

As for `Cc1cc(=O)c(O)c(CO)n1C`, in data set [6], the “Log K1” value is 14.39. The pH-dependent lipophilicity (logD) in data set [1] is -1.01. The same molecule had an Iron mobilization with Rattus norvegicus [2] of 4.5%. Besides, the “Log K2” value in data set [7] came to 11.57. Also, the “Log beta3” value in [8] turned out to be 35.5. In data set [9], the “Log K3” value was determined as 9.55. Besides, the logP in data set [3] is -1.01. The pKa in data set [10] was 3.32; in [12], 9.44. In the data set with Rattus norvegicus [4], the Efficacy is 0.6%. Besides, the pFe3 in data set [11] is 20.4.

In the case of `Cc1c(O)c(=O)ccn1CCCO`, the Efficacy with Rattus norvegicus [4] came out at 26%.

For the molecule `CCc1c(O)c(=O)ccn1CC`, the “Log K1” value in data set [6] is recorded as 15.2. The “Log K2” value in data set [7] turned out to be 11.76. In data set [8], the “Log beta3” value amounted to 36.8. In addition, the “Log K3” value in data set [9] worked out at 9.84. For the same molecule, the pKa in data set [10] is 3.81; in data set [12], 9.93. The Efficacy in the data set on Rattus norvegicus [4] worked out at 55.8%. This molecule registered a pFe3 in data set [11] of 19.7.

As for `Cc1c(O)c(=O)ccn1C` [DEFERIPRONE], in data set [6], the “Log K1” value is 14.56. In addition, in data set [7], the “Log K2” value is on record as 12.19. The “Log beta3” value in [8] turned out to be 36.4. The molecule further registered an Efficacy in the data set on Rattus norvegicus [16] of 9.5%. Further, the “Log K3” value in data set [9] is reported as 9.69. In addition, the pFe3 in data set [11] amounted to 19.4. Further, the pKa in data set [12] stood at 9.77.
